Compound activity: PubChem, Sanford-Burnham Center for Chemical Genomics
Sampled rows, rich in hits. Any-hit rate of the full collection: about 1.5%.
APJ antagonist – antagonists of human apelin receptor APJ, primary screen, CHO-K1 cells, beta-arrestin complementation, luminescence; 330,000 compounds, 0.32% hits; P35414; inhibition, % at 20 µM;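 active = inhibition above about 40% at 20 µM, limit read from the data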;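 note: cells challenged with 10 nM apelin-13 agonist together with compound; plate controls were apelin-13 plus DMSO wells for no effect and DMSO wells lacking apelin-13 for full effect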
Target sequence (P35414 whole entry, looked up): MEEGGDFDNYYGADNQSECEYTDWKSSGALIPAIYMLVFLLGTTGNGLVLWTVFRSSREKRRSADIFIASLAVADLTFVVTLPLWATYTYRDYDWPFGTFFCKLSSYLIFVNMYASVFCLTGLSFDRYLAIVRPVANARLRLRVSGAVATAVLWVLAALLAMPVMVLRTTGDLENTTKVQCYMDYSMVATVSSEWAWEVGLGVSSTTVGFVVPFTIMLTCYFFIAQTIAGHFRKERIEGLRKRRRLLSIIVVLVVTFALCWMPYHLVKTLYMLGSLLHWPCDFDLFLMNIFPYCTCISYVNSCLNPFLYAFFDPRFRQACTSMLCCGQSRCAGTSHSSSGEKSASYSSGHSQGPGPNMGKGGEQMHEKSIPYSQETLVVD
CCR6 antag – CCR6 receptor antagonists, primary screen, cell-based, CHO-K1, luminescence, beta-arrestin, uHTS. C-C chemokine receptor type 6 (Homo sapiens), P51684. CHO-K1 CCR6 PathHunter beta-arrestin, CCL20-stimulated. inhibition, % at 20 µM. 340,000 compounds, 0.49% hits;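 active = compounds whose inhibition of the agonist-driven luminescence signal at 20 µM reaches about 50%, limit read from the data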;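 note: cells stimulated with CCL20 at 14 nM final; plate controls were DMSO with CCL20 for no effect and DMSO without agonist for full effect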
EBI2 antag – EBI2 receptor antagonists, beta-arrestin recruitment, primary screen, cell-based, luminescence, 7a,25-OHC stimulation, uHTS; G-protein coupled receptor 183 (Homo sapiens), P32249; 7a,25-OHC stimulated; inhibition, % at 5 µM; 360,000 compounds, 0.81% hits; in the data active = inhibition above about 38%;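 note: enzyme fragment complementation signal reports receptor beta-arrestin coupling in cells; 0% = agonist plus DMSO wells and 100% = wells without agonist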
CXCR6 inh – CXCR6 receptor inhibitors, primary screen, cell-based, beta-arrestin, luminescence, CHO-K1 PathHunter, 1536-well; C-X-C chemokine receptor type 6 (Homo sapiens), O00574; inhibition, % at 20 µM; 360,000 compounds, 0.36% hits; in the data active = inhibition above about 34%, passing the limit was not always enough;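 note: antagonist mode with CXCL16 agonist at 10 nM final; 0% = 10 nM CXCL16 with DMSO and 100% = unstimulated wells without agonist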
APJ ag – agonists of human apelin receptor APJ, primary screen, CHO-K1 cells, PathHunter beta-arrestin, luminescence; activation, % at 20 µM; P35414; 0% DMSO wells, 100% apelin; AID 2520, 2010; 330,000 compounds, 0.11% hits;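 active = activation more than six SD over the plate average, tested at 20 µM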;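 note: 0% = DMSO alone and 100% = apelin-13 at 10 nM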
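Assay system: engineered CHO-K1 APJ arrestin reporter cells; Amount: 1000 CHO-K1 reporter cells seeded per well; Dosing: one dose, 20 µM compound, 1% DMSO; Times: compound stimulation 90 min at 25 °C, detection 60 min; Measured by: luminescent beta-gal fragment complementation, chemiluminescent substrate; Read-out: APJ–arrestin association signal; Controls: DMSO vs Apelin-13 10 nM.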
Starred values were filed as active, the others as inactive.

`Cc1ccc(/C=C/C(=O)N2CCN(S(=O)(=O)c3cccs3)CC2)o1` gave APJ antagonist -8.8, CCR6 antag 1.2, EBI2 antag 20.3, CXCR6 inh -5.0 and APJ ag -0.6.
For CCNC(=S)N=Nc1c(O)[nH]c2ccc([N+](=O)[O-])cc12 the results were APJ antagonist 38.3, CCR6 antag 42.2, EBI2 antag 9.9, CXCR6 inh 20.9 and APJ ag -4.5.
`COC1=CC(=O)C=C(OC)C1=O` gave CCR6 antag 85.7*, EBI2 antag -9.6 and CXCR6 inh 81.3*.
`Cc1cccc2c1c1ccc3c(c1n2C)C(=O)C=CC3=O` gave CCR6 antag 88.9*, EBI2 antag -2.9 and CXCR6 inh 43.7*.
CC1CC(C)CN(C(=O)c2cccc(S(=O)(=O)NCc3ccccc3)c2)C1 (stereo unspecified) was read as APJ antagonist -1.6, CCR6 antag 9.6, EBI2 antag 11.9, CXCR6 inh -4.9 and APJ ag -2.1.
Cc1ccnc(NC(=O)CCC(=O)c2cc(C)sc2C)c1 was read as APJ antagonist 20.5, CCR6 antag 4.0, EBI2 antag 8.1, CXCR6 inh -11.5 and APJ ag -5.1.
Cc1ccc(NC(=O)c2cc(N3C(=O)C=CC3=O)ccc2Cl)cc1C was read as APJ antagonist -8.6, EBI2 antag 9.9, CXCR6 inh 20.8 and APJ ag -0.6.
Screening CCC(=O)c1ccc(OCC(O)CN2CCOCC2)cc1 (stereo unspecified) returned APJ antagonist 8.6, CCR6 antag -4.4, EBI2 antag -4.7, CXCR6 inh -0.4 and APJ ag -1.6.
For CCN(CC)c1ccc2cc(C(=O)NNC(=O)c3ccc(S(=O)(=O)N4CCCCC4)cc3)c(=O)oc2c1 the results were CCR6 antag 69.0*, EBI2 antag 1.7 and CXCR6 inh 19.0.
Screening CCN1/C(=C/C(C)=C/c2sc3ccccc3[n+]2CC)Sc2ccccc21 returned APJ antagonist 56.0*, CCR6 antag 61.7*, EBI2 antag 30.0, CXCR6 inh 57.2* and APJ ag -0.3.
For CCOC(=O)N1CCC(n2c(=S)[nH]c3cc(OCC)c(OCC)cc3c2=O)CC1 the results were APJ antagonist 12.3, CCR6 antag 7.3, EBI2 antag 59.6*, CXCR6 inh -3.5 and APJ ag -1.6.
For CCOc1ccc(-c2c(C(=O)N/N=C/c3ccc(O)cc3)nnn2-c2nonc2N)cc1 the results were APJ antagonist 4.7, CCR6 antag -2.3, EBI2 antag 2.4, CXCR6 inh 0.6 and APJ ag -3.8.
`CN(CCOc1ccc(Cl)cc1)C(=O)c1cccc(S(=O)(=O)N2CCN(c3ccc(F)cc3)CC2)c1` gave CCR6 antag 6.8, EBI2 antag 56.1* and CXCR6 inh 21.4.
Screening Cc1ccc(C(C[N+](=O)[O-])n2nc(C)cc2C)cc1 (stereo unspecified) returned APJ antagonist -19.0, CCR6 antag 29.5, EBI2 antag -40.0, CXCR6 inh 6.8 and APJ ag 4.7.
Screening CCOc1cc(/C=C2\CN(C)C/C(=C\c3ccc(O)c(OCC)c3)C2=O)ccc1O returned APJ antagonist 27.2, CCR6 antag 57.3*, EBI2 antag 22.2, CXCR6 inh 34.2 and APJ ag -7.8.
C=CCNc1nc2cc(-c3cccc(Cl)c3)sc2c(=O)n1C was read as EBI2 antag 1.6 and CXCR6 inh 3.5.
Screening O=C(c1cccc(S(=O)(=O)Nc2ccc(F)cc2)c1)N1CCC1 returned APJ antagonist -11.2, CCR6 antag 11.5, EBI2 antag 6.4, CXCR6 inh 7.0 and APJ ag -4.6.
For O=C(Nc1ccc2c(c1)OCCO2)C(C1CC1)n1c(=O)c(-c2cc3ccccc3[nH]2)nc2ccccc21 (stereo unspecified) the results were EBI2 antag -4.8.
Screening COc1ccc(NC(=O)N2CCCC(c3nc(-c4ccc(C(C)C)cc4)no3)C2)cc1 (stereo unspecified) returned APJ antagonist -23.8, CCR6 antag 3.8, EBI2 antag 72.5*, CXCR6 inh 10.3 and APJ ag 2.7.
O=C(CS(=O)(=O)Cc1ccccc1)NCc1ccc2c(c1)OCO2 was read as APJ antagonist 2.1, CCR6 antag 52.4*, EBI2 antag -5.3, CXCR6 inh -1.9 and APJ ag -0.4.
Screening CCOC(=O)c1c(SCCN2CCCC2)n(-c2ccccc2)c(=S)n(-c2ccccc2)c1=O returned CCR6 antag 104.7*, EBI2 antag 25.7 and CXCR6 inh 88.0*.
Screening Cc1ccc(N=C2C(=O)Nc3ccccc32)cc1C returned APJ antagonist 13.5, CCR6 antag 52.2*, EBI2 antag -0.3, CXCR6 inh 10.2 and APJ ag -8.6.
For NS(=O)(=O)c1ccc(NC(=O)c2ccc(F)cc2F)c(NC(=O)c2ccc(F)cc2F)c1 the results were APJ antagonist -3.5, CCR6 antag 50.7*, EBI2 antag -2.7, CXCR6 inh 1.9 and APJ ag -1.2.
Screening Cc1ncc(C(O)c2ccccc2)n1Cc1ccccc1 (stereo unspecified) returned EBI2 antag 4.3 and CXCR6 inh -4.6.
For O=C(COC(=O)c1nc(Cl)ccc1Cl)NC1CCCCC1 the results were APJ antagonist -8.3, CCR6 antag 9.2, EBI2 antag -1.7, CXCR6 inh -0.9 and APJ ag -1.5.
Screening Cc1ccc(S(=O)(=O)N(CC(=O)NC2CC3CCC2C3)c2ccccc2)cc1 (stereo unspecified) returned EBI2 antag -4.6 and CXCR6 inh -4.2.
For O=c1cc(CSc2ccc(Cl)cc2)nc(-c2ccccc2)[nH]1 the results were APJ antagonist -3.8, CCR6 antag 3.4, EBI2 antag -5.3, CXCR6 inh -9.4 and APJ ag -1.2.
Screening O=C(O)c1ccccc1NS(=O)(=O)c1cccc(-n2sc3ccccc3c2=O)c1 returned APJ antagonist -33.5, CCR6 antag -36.1, EBI2 antag 96.1*, CXCR6 inh -17.5 and APJ ag 2.2.
`CCCNC(=O)C1(C)CCCN(C(=O)c2ccc(C)c(F)c2)C1` (stereo unspecified) gave EBI2 antag -3.3 and CXCR6 inh -7.2.
CCN(CC)c1ccc(/C=C2\C(=O)N(c3nnc(C)c(=O)[nH]3)N=C2C)cc1 was read as APJ antagonist 16.0, CCR6 antag 48.2, EBI2 antag 62.6*, CXCR6 inh 27.5 and APJ ag -1.6.
